For one experiment, the target named is T1, Vasopressin V1b receptor (Homo sapiens, UniProt P47901).
T1 sequence (P47901 whole entry): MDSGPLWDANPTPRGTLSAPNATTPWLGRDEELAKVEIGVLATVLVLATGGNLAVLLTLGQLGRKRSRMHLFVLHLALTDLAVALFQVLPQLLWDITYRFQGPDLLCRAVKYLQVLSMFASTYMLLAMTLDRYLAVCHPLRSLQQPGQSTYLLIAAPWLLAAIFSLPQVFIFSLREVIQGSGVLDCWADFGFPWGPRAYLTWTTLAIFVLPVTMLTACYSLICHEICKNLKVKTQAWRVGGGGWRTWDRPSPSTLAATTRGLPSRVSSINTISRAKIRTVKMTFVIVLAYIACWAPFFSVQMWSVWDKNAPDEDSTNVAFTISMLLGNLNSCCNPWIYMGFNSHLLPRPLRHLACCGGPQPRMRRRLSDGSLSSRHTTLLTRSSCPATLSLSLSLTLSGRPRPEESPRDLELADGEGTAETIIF
The experiment can be described thus: Binding affinity towards human Vasopressin V1b receptor. A digest of the protocol:
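Competition binding on membranes from CHO cells stably expressing one human receptor, butyrate-treated (5 mM, overnight). Radioligands: OT, 200-250 pM [125I]OTA or 120-180 pM [125I]HO-LVA; V1a, 40-60 pM [125I]HO-LVA; V1b, 1-3 nM [3H]AVP. Competitor 1 pM-1 µM; nonspecific with 1 µM unlabeled ligand; 1 h, 30 °C. Ki by nonlinear least-squares, ≥3 experiments in triplicate.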

For another experiment, the target named is T2, Oxytocin receptor (Homo sapiens, UniProt P30559).
T2 sequence (P30559 whole entry): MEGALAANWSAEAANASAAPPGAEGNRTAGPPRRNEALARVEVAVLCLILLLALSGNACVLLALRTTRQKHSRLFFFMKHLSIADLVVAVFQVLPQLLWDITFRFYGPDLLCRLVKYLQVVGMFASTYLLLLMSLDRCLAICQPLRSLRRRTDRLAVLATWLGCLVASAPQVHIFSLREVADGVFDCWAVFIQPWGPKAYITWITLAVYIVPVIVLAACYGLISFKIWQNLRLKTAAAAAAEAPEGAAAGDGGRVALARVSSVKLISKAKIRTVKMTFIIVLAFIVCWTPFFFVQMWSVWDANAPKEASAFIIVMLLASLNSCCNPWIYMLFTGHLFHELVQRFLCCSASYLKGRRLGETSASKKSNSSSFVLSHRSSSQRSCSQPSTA
Kind of experiment: Binding affinity for human oxytocin receptor.

A further experiment has as its target Vasopressin V1a receptor (Homo sapiens, UniProt P37288). Kind of experiment: Binding affinity for human Vasopressin V1a receptor.
In another experiment the target is Vasopressin V2 receptor (Homo sapiens, UniProt P30518). The experiment can be described thus: Binding affinity towards human Vasopressin V2 receptor. A digest of the protocol:
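Human V2 receptor stably expressed in CHO cells, butyrate-treated (5 mM, overnight); membranes at 5-10 µg protein/assay competed against 1-3 nM [3H]AVP. Fluorescent ligand ranged 1 pM-1 µM; nonspecific binding defined with 1 µM unlabeled ligand. Incubation 1 h at 30 °C. Ki from nonlinear least-squares fit of two independent experiments, each run in triplicate.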

*1 amine or outer side, *2 acyl side, *3 side chain or, on linkers, in order; H or OH if unused. Where a SMILES comes first, the peptide text is derived from it. Bridges are numbered along the chain shown (N, C = ends). [ ]: non-standard residue; d: D form. The star is where a group is joined. 6FAM = O=C1OC2(c3ccc(O)cc3Oc3cc(O)ccc32)c2cc(C(=O)*)ccc21; X1 = O=C([C@@H](O)CS[*:2])[*:1]; Orn = NCCC[C@H](N)C(=O)O; Mpa = O=C(O)CCS

Vasopressin V1a receptor, sequence (P37288 whole entry): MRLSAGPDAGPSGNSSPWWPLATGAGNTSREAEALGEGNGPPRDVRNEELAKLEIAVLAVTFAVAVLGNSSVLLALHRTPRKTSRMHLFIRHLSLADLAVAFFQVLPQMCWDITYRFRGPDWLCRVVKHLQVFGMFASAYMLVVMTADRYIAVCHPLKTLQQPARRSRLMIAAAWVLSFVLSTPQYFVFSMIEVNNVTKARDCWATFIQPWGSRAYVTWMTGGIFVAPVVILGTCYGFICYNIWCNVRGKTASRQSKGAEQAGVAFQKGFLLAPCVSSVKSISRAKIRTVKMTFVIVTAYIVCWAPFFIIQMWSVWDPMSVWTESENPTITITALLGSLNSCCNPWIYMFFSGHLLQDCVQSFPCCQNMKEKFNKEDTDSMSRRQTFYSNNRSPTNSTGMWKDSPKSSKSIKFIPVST
Vasopressin V2 receptor, sequence (P30518 whole entry): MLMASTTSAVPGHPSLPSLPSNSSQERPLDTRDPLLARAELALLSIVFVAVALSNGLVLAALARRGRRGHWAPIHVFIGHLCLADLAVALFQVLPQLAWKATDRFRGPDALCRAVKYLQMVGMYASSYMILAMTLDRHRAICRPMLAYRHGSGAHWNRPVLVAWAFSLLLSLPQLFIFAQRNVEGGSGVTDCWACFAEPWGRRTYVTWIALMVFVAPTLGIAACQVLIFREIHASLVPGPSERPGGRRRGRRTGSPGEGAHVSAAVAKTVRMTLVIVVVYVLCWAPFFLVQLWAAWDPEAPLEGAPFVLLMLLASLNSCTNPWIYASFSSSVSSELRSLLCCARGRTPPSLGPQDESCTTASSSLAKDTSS

Take `CC[C@H](C)[C@@H]1NC(=O)[C@H](Cc2ccc(O)cc2)NC(=O)[C@@H](O)CSSC[C@@H](C(=O)N2CCC[C@H]2C(=O)N[C@@H](CCCCNC(=O)c2ccc3c(c2)C2(OC3=O)c3ccc(O)cc3Oc3cc(O)ccc32)C(=O)NCC(N)=O)NC(=O)[C@H](CC(N)=O)NC(=O)[C@H]([C@@H](C)O)NC1=O` (YITNCPK(6FAM)G-NH2; linker N-5 via X1): the Ki on Vasopressin V1b receptor was 53 nM; at Oxytocin receptor, 0.32 nM; at Vasopressin V1a receptor it was 17.3 nM; on Vasopressin V2 receptor it was more than 10 µM.

Take `CC[C@H](C)[C@@H]1NC(=O)[C@H](Cc2ccc(O)cc2)NC(=O)[C@@H](O)CSSC[C@@H](C(=O)N2CCC[C@H]2C(=O)N[C@@H](CCCNC(=O)c2ccc3c(c2)C2(OC3=O)c3ccc(O)cc3Oc3cc(O)ccc32)C(=O)NCC(N)=O)NC(=O)[C@H](CC(N)=O)NC(=O)[C@H]([C@@H](C)O)NC1=O` (YITNCP[Orn](6FAM)G-NH2; linker N-5 via X1): the Ki on Vasopressin V1b receptor is 87 nM; at Oxytocin receptor, 0.17 nM; on Vasopressin V1a receptor, 11.8 nM; on Vasopressin V2 receptor, more than 1 µM.

As to `CC[C@H](C)[C@@H]1NC(=O)[C@H](Cc2ccc(O)cc2)NC(=O)CCSSC[C@@H](C(=O)N2CCC[C@H]2C(=O)N[C@@H](CCCNC(=O)c2ccc3c(c2)C2(OC3=O)c3ccc(O)cc3Oc3cc(O)ccc32)C(=O)NCC(N)=O)NC(=O)[C@H](CC(N)=O)NC(=O)[C@H]([C@@H](C)O)NC1=O` ([Mpa]YITNCP[Orn](6FAM)G-NH2; disulfide 1-6), the inhibition constant (Ki) on Vasopressin V1b receptor was 282 nM; at Oxytocin receptor it was 0.4 nM; on Vasopressin V1a receptor, 30 nM; on Vasopressin V2 receptor, more than 10 µM.

On to `CC[C@H](C)[C@@H]1NC(=O)[C@H](Cc2ccc(O)cc2)NC(=O)CCSSC[C@@H](C(=O)N2CCC[C@H]2C(=O)N[C@@H](CCCCNC(=O)c2ccc3c(c2)C2(OC3=O)c3ccc(O)cc3Oc3cc(O)ccc32)C(=O)NCC(N)=O)NC(=O)[C@H](CC(N)=O)NC(=O)[C@H]([C@@H](C)O)NC1=O` ([Mpa]YITNCPK(6FAM)G-NH2; disulfide 1-6), for which the Ki at Vasopressin V1b receptor is 150 nM; on Oxytocin receptor, 1.8 nM; at Vasopressin V1a receptor it was 25.5 nM; at Vasopressin V2 receptor, more than 10 µM.

The values are drawn from ChEMBL document CHEMBL1135468 (J Med Chem, 2002).
